# Reference: ChEMBL document CHEMBL5252510, “A Novel Potent Oral Series of VEGFR2 Inhibitors Abrogate Tumor Growth by Inhibiting Angiogenesis” (J Med Chem, 2016)
# pIC50: −log10 of the molar value. Calls of active or inactive are those of the source. The rule behind the calls is not given here.
# What was measured:
# [1] = Toxicity in C57BL/6jNpa mouse harbouring mouse B16-BL6 cells assessed as effect on animal well-being at 3 mg/kg, po qd administered started on day 7 post implantation measured after 21 days; assay type: organism-based; conditions: in vivo, 504 h, time 7-21 day
# Method in brief: (§1)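 Female C57BL/6JNpa mice received 50000 B16/BL6 cells intradermally in both ear pinnae. Randomized on day 7 into groups of 5–6, then dosed 3 mg/kg p.o. daily in PEG200/PEG300 for 14 days. Behavior and well-being were observed. On day 21, blood was analysed for platelet, red and white cell counts and hematocrit.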
# [2] = test system: B16-BL6; experiment: Antitumor activity against mouse B16-BL6 cells implanted in C57BL/6jNpa mouse assessed as primary tumor growth inhibition at 3 mg/kg, po qd administered started on day 7 post implantation measured after 21 days relative to control; assay type: functional; conditions: time 7-21 day, read-out: TGI
# Method in brief: (§2)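 Female C57BL/6JNpa mice, 50000 B16/BL6 cells intradermally in both ear pinnae; primary tumor area (mm²) imaged days 7, 14, 21; randomized day 7 into groups of 5-6, oral dosing in PEG200 or PEG300 vehicle daily (or every 2 days) for 14 days; day 21 cervical lymph nodes weighed, metastasis lysates assayed for TIE-2 by ELISA; T/C ratios.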
# [3] = Toxicity in C57BL/6jNpa mouse harbouring mouse B16-BL6 cells assessed as drug tolerability at 3 mg/kg, po qd administered started on day 7 post implantation measured after 21 days; assay type: organism-based; conditions: in vivo, 504 h, time 7-21 day; method in brief: as §1
# [4] = Clearance in Sprague-Dawley rat at 3 mg/kg, iv measured upto 24 hrs by HPLC/UV analysis; assay type: ADME, organism-based; conditions: in vivo
# Method in brief: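 Female Sprague Dawley rats, 8 weeks old, catheterized in the jugular vein and femoral artery, recovered 96 h. IV dose 3 mg/kg in ethanol/NMP/PEG400/5 % glucose (10/10/50/30). n=2. Plasma sampled at 5, 15, 30 min and 1, 2, 4, 6, 8, 24 h.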
# [5] = test system: BaF3; experiment: Antiproliferative activity against mouse BaF3 cells expressing Tel-KDR-myc1.3 assessed as cell growth inhibition measured after 72 hrs by Alamar Blue assay; conditions: BaF3, 72 h
# [6] = test system: BaF3; experiment: Antiproliferative activity against mouse BaF3 cells expressing NPM-ALK assessed as cell growth inhibition measured after 72 hrs by Alamar Blue assay; conditions: BaF3, 72 h
# [7] = Volume of distribution at steady state in Sprague-Dawley rat at 3 mg/kg, iv measured upto 24 hrs by HPLC/UV analysis; assay type: ADME, organism-based; conditions: in vivo, read-out: Vdss
# Method in brief: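 Female Sprague Dawley rats, 8 weeks, jugular vein and femoral artery catheters, 96 h recovery. IV 3 mg/kg in ethanol/NMP/PEG400/D5W (10/10/50/30), n=2.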
# [8] = biological target: Vascular endothelial growth factor receptor 3 (Homo sapiens, UniProt P35916); experiment: Inhibition of human recombinant GST-fused VEGFR3 kinase domain transphosphorylation expressed in baculovirus expression system using poly-Glu-Tyr (4:1) as substrate measured after 10 mins in presence of gamma-[33P]-ATP by scintillation counting analysis
# Sequence of Vascular endothelial growth factor receptor 3 (P35916 whole entry, the tested form may be a part): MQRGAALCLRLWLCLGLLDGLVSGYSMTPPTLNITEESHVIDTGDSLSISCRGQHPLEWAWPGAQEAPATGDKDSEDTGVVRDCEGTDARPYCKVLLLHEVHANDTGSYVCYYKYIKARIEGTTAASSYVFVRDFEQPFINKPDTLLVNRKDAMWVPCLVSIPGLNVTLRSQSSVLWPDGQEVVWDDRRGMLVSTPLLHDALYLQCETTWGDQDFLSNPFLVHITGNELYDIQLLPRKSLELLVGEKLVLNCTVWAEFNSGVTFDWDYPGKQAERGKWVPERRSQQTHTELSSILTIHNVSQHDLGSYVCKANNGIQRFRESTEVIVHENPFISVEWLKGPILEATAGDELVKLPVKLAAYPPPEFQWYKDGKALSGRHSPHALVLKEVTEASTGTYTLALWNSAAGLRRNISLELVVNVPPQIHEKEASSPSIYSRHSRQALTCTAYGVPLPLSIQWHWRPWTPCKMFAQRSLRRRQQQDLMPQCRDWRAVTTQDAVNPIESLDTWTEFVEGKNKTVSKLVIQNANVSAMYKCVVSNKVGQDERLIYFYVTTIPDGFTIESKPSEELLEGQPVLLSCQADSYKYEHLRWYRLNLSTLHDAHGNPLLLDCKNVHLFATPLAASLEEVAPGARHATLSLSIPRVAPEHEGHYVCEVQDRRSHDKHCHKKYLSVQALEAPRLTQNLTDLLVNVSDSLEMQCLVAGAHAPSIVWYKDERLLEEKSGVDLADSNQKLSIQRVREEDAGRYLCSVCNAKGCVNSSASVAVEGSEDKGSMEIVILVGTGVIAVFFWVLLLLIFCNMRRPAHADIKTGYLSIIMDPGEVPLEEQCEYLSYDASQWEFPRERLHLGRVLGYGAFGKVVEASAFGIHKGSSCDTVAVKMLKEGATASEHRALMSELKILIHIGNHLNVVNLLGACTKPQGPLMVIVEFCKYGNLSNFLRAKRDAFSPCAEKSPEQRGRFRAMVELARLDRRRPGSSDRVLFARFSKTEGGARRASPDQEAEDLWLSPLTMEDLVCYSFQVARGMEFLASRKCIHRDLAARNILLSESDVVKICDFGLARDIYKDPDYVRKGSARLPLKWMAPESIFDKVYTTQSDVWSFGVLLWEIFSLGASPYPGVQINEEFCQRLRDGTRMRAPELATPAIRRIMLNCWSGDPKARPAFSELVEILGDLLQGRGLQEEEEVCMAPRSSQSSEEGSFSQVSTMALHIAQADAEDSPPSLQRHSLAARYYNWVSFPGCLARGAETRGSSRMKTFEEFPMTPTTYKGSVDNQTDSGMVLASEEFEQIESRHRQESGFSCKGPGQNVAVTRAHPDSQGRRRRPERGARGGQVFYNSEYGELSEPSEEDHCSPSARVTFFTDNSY
# Method in brief: (§3)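 GST-fused kinase domains were expressed in baculovirus and purified on glutathione-Sepharose. 10 min at ambient temperature, stopped with EDTA. Filter binding and scintillation counting. IC50 by linear regression of percent inhibition.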
# [9] = test system: HUVEC; experiment: Antiproliferative activity against bFGF-stimulated HUVEC cells assessed as cell growth inhibition measured after 24 hrs by BrdUrd incorporation based spectrophotometric analysis; conditions: Homo sapiens
# [10] = Toxicity in C57BL/6jNpa mouse harbouring mouse B16-BL6 cells assessed as effect on hematocrit levels at 3 mg/kg, po qd administered started on day 7 post implantation measured after 21 days; assay type: organism-based; conditions: in vivo, 504 h, time 7-21 day
# Method in brief: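 B16/BL6 melanoma cells (50000) injected intradermally into dorsal pinna of both ears of female mice (18–20 g). Randomized on day 7 into groups of 5-6 by primary tumor size, then dosed orally once daily for 14 days in PEG300 or PEG200. Sacrificed day 21; blood analysed directly for platelets, red and white cell counts, hematocrit. Body and spleen weight recorded versus healthy naive mouse.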
# [11] = test system: BaF3; experiment: Antiproliferative activity against mouse BaF3 cells expressing Tel-IGF-1R assessed as cell growth inhibition measured after 72 hrs by Alamar Blue assay; conditions: BaF3, 72 h
# [12] = test system: BaF3; experiment: Antiproliferative activity against mouse BaF3 cells expressing PTC3-RET assessed as cell growth inhibition measured after 72 hrs by Alamar Blue assay; conditions: BaF3, 72 h
# [13] = test system: B16-BL6; experiment: Antitumor activity against mouse B16-BL6 cells implanted in C57BL/6jNpa mouse assessed as metastatic tumor growth inhibition by measuring T/C ratio at 3 mg/kg, po qd administered started on day 7 post implantation measured after 21 days; assay type: functional; conditions: time 7-21 day; method in brief: as §2
# [14] = test system: BaF3; experiment: Antiproliferative activity against mouse BaF3 cells expressing Tel-PDGFRbeta assessed as cell growth inhibition measured after 72 hrs by Alamar Blue assay; conditions: BaF3, 72 h
# [15] = biological target: Insulin receptor (Homo sapiens, UniProt P06213); experiment: Inhibition of INSR (unknown origin) autophosphorylation expressed in […] by ELISA-based assay; assay type: cell-based
# Sequence of Insulin receptor (P06213 28-758 limits assumed): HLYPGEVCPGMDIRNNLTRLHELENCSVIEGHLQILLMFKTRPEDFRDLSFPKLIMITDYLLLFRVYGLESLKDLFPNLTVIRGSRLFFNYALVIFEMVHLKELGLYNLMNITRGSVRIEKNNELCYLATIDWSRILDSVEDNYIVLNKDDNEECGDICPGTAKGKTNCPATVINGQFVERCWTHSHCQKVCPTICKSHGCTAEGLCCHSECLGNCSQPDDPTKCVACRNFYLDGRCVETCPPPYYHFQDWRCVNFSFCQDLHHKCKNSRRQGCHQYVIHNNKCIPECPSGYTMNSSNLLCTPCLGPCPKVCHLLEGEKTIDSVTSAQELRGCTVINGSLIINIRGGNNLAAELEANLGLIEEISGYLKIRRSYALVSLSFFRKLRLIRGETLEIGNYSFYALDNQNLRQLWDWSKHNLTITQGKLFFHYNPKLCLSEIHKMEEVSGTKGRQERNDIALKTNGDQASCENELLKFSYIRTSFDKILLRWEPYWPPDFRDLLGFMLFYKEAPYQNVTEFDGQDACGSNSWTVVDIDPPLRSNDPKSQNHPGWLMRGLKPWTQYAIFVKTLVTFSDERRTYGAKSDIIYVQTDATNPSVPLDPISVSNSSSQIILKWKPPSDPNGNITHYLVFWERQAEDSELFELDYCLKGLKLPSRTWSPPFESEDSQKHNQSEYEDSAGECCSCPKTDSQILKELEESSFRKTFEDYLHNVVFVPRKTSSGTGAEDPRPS
# Sequence of Insulin receptor (P06213 763-1382 limits assumed): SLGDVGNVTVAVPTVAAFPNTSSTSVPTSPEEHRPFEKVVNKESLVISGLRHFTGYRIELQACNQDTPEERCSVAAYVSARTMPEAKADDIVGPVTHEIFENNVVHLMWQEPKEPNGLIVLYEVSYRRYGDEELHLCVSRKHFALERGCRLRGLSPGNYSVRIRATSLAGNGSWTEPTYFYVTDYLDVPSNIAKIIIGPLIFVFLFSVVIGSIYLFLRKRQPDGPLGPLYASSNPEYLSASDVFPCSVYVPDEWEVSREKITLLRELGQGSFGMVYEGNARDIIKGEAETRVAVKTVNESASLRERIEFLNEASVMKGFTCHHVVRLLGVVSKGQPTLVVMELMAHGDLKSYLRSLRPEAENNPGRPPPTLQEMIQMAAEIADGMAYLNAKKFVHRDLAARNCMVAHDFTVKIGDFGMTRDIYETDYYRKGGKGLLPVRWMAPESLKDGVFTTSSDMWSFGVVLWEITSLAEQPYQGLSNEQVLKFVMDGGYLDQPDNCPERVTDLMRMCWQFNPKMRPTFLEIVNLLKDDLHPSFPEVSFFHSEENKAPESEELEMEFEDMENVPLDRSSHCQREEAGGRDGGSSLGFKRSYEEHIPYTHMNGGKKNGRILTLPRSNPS
# Method in brief: (§4)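 Cells were stimulated with the respective ligand. Receptor tyrosine kinase autophosphorylation in the presence of compound was quantified by ELISA.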
# [16] = Antitumor activity against rat BN472 cell implanted in Brown-Norway rat assessed as tumor growth inhibition by measuring T/C ratio at 3 mg/kg, po qd measured upto 14 days; assay type: functional; conditions: time <= 14 day
# Method in brief: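 Female Brown-Norway rats (160-180 g) given 3 mm³ BN472 tumor fragments in mammary fat pads; at about 200 mm², randomized into groups of 7-8 and dosed orally with compound or PEG300 vehicle over 14 days; tumor growth followed, T/C computed; significance by 2-way RM-ANOVA.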
# [17] = biological target: Serine/threonine-protein kinase B-raf (Homo sapiens) (UniProt P15056); experiment: Inhibition of human recombinant GST-fused BRAF expressed in baculovirus expression system using poly-Glu-Tyr (4:1) as substrate measured after 10 mins in presence of gamma-[33P]-ATP by scintillation counting analysis; method in brief: as §3
# [18] = biological target: Receptor tyrosine-protein kinase erbB-2 (Homo sapiens, UniProt P04626); experiment: Inhibition of ERBB2 (unknown origin) autophosphorylation expressed in human BT-474 cells by ELISA-based assay; assay type: cell-based; method in brief: as §4
# Sequence of Receptor tyrosine-protein kinase erbB-2 (P04626 whole entry, the tested form may be a part): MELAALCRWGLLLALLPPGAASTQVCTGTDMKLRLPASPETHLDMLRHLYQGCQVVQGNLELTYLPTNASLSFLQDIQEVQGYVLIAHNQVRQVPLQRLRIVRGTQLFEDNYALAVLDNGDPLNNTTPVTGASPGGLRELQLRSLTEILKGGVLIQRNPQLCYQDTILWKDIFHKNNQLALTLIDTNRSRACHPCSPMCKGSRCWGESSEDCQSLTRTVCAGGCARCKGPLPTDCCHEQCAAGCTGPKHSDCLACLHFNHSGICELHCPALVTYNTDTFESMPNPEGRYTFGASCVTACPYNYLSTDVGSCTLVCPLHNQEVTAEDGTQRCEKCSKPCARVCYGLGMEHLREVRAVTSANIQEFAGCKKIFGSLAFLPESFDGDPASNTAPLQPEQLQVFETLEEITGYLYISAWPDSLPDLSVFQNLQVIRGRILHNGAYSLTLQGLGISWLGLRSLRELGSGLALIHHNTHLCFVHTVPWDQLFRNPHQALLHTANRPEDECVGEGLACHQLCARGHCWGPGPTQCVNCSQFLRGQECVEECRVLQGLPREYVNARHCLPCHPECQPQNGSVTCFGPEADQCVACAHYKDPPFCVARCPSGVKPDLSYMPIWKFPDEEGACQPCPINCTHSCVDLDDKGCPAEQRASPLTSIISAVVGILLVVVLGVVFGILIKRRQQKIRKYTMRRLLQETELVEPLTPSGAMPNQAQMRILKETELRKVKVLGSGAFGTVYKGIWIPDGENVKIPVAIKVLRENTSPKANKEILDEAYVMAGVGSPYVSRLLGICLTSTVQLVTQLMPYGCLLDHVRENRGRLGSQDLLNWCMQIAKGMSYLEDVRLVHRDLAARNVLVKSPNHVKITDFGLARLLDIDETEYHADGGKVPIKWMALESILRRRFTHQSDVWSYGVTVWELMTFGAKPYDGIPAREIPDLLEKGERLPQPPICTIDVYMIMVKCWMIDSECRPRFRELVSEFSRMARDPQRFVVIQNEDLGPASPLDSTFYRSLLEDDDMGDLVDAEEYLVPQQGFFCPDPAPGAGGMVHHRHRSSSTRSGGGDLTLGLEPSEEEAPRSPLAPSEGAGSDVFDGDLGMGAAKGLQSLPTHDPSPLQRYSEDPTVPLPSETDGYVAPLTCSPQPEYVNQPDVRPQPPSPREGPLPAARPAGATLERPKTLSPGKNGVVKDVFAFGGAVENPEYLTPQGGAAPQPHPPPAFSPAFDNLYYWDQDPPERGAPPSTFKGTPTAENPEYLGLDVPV
# [19] = biological target: Mast/stem cell growth factor receptor Kit (Homo sapiens, UniProt P10721); experiment: Inhibition of human recombinant GST-fused c-KIT expressed in baculovirus expression system using poly-Glu-Tyr (4:1) as substrate measured after 10 mins in presence of gamma-[33P]-ATP by scintillation counting analysis; method in brief: as §3
# Sequence of Mast/stem cell growth factor receptor Kit (P10721 whole entry, the tested form may be a part): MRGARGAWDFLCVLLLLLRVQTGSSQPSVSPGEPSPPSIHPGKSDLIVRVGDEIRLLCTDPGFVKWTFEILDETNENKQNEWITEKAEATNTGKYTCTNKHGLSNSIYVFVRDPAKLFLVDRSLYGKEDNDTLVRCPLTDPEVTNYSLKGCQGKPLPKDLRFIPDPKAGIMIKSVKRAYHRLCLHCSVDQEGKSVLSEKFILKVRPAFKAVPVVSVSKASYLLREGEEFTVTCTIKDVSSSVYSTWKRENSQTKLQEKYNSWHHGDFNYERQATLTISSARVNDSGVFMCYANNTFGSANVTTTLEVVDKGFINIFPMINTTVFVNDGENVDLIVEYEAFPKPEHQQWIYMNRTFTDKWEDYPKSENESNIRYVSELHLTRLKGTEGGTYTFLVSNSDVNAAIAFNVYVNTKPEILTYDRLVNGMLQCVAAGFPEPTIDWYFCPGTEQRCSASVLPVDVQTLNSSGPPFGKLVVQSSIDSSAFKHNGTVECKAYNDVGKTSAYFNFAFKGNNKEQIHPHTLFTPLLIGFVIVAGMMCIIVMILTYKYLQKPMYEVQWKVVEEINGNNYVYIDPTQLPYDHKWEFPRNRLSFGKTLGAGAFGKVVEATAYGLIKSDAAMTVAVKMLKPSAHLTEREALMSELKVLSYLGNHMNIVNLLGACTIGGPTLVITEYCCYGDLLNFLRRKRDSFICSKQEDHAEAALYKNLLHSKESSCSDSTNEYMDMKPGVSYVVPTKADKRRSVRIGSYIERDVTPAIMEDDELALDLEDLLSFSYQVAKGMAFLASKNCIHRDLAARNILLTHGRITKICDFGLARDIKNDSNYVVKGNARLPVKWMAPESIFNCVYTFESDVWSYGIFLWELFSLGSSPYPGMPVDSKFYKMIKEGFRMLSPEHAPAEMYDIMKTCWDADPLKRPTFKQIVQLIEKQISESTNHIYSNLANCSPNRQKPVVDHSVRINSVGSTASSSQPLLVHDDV
# [20] = test system: Mus musculus; experiment: Anti-angiogenesis activity in FVB mouse model assessed as inhibition of VEGF-induced tissue TIE-2 level at 0.3 mg/kg, po qd treated for 4 to 6 hrs prior to chamber implantation and continuing for 4 days measured after 24 hrs post last dose by ELISA analysis; assay type: functional, organism-based; conditions: time 5.0 day
# Method in brief: (§5)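 Female FVB mice (18-20 g), porous chambers with VEGF (2 μg/mL) in 0.8 % w/v agar containing heparin 20 U/mL implanted s.c. in flank; compound p.o. once daily in 100 % PEG200 (5 mL/kg) from 4-6 h before implantation for 4 days; tissue removed 24 h after last dose, weighed, lysate assayed for TIE-2 by sandwich ELISA; n=6 per dose, mean ± SEM.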
# [21] = test system: Mus musculus; experiment: Anti-angiogenesis activity in FVB mouse model assessed as inhibition of VEGF-induced tissue weight at 0.3 mg/kg, po qd treated for 4 to 6 hrs prior to chamber implantation and continuing for 4 days measured after 24 hrs post last dose; assay type: functional, organism-based; conditions: time 5.0 day; method in brief: as §5
clearance [4],pIC50 [5],pIC50 [6],Vd [7],pIC50 [8],pIC50 [11],pIC50 [12],pIC50 [14],pIC50 [15],inhibition [17],pIC50 [18],pIC50 [19],Structure (SMILES),Activity [1],inhibition in vivo at 3 mg/kg [2],Activity [3],pIC50 [9],Activity [10],T/C [13],T/C [16],Activity [20],further results
0.18 L/h/kg,8.70,< 5.00,0.9 L/kg,7.30,< 5.00,8.05,8.40,–,–,–,–,Nc1cc(Oc2ccc3c(C(=O)Nc4cccc(C(F)(F)F)c4)cccc3c2)ncn1,Non-Toxic,54%,Non-Toxic,< 5.52,Non-Toxic,0.04,–,–,–
0.17 L/h/kg,8.05,< 5.00,3.5 L/kg,6.75,5.05,6.65,7.80,–,–,–,–,Nc1nccc(Oc2ccc3c(C(=O)Nc4ccc(F)c(C(F)(F)F)c4)cccc3c2)n1,Non-Toxic,54%,Non-Toxic,< 8.00,Non-Toxic,0.13,5.6,Active,Activity [21]: Active

# The next lines start with the compound.
Structure (SMILES),clearance [4],pIC50 [5],pIC50 [6],Vd [7],pIC50 [8],pIC50 [11],pIC50 [12],pIC50 [14],pIC50 [15],inhibition [17],pIC50 [18],pIC50 [19],Activity [1],inhibition in vivo at 3 mg/kg [2],Activity [3],pIC50 [9],Activity [10],T/C [13],T/C [16],Activity [20],further results
Nc1nccc(Oc2ccc3c(C(=O)Nc4cccc(C(F)(F)F)c4)cccc3c2)n1,–,8.40,< 5.00,–,6.38,< 5.00,6.82,8.05,< 6.30,Active,< 6.30,< 5.00,Non-Toxic,54%,Non-Toxic,< 5.52,–,0.29,35.5,–,–
O=C(Nc1cccc(C(F)(F)F)c1)c1cccc2cc(Oc3cc(CO)ncn3)ccc12 [BFH-772],–,8.70,< 5.00,–,5.96,5.14,6.98,7.57,< 6.30,Active,< 6.30,< 5.70,Non-Toxic,54%,Non-Toxic,< 5.52,–,0.17,–,Active,Activity [21]: Active
Nc1cc(Oc2ccc3c(C(=O)Nc4ccc(F)c(C(F)(F)F)c4)cccc3c2)ncn1,0.05 L/h/kg,8.30,< 5.00,1.5 L/kg,6.63,< 5.00,7.40,8.00,–,–,–,–,Non-Toxic,54%,Non-Toxic,6.69,Non-Toxic,0.04,–,–,–
